# Bioassay records from PubChem.
# MLL AF4-AF9 inh – inhibitors of AF4 peptide binding to AF9, primary screen, biochemical, AlphaScreen, biotin-AF4 peptide, FLAG-AF9, single point; Protein AF-9 (Homo sapiens), P42568; inhibition, % at 10 µM; hit rate 0.47% among 350,000; AID 651704, 2012;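 active means every replicate reaching a set inhibition limit, whatever the replicate mean, cut at about 25% in these data; inconclusive means mean inhibition reaches that limit but some replicates miss it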;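 further: 0% = plate neutral control median and 100% = total signal loss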
# Target sequence (P42568 whole entry, looked up): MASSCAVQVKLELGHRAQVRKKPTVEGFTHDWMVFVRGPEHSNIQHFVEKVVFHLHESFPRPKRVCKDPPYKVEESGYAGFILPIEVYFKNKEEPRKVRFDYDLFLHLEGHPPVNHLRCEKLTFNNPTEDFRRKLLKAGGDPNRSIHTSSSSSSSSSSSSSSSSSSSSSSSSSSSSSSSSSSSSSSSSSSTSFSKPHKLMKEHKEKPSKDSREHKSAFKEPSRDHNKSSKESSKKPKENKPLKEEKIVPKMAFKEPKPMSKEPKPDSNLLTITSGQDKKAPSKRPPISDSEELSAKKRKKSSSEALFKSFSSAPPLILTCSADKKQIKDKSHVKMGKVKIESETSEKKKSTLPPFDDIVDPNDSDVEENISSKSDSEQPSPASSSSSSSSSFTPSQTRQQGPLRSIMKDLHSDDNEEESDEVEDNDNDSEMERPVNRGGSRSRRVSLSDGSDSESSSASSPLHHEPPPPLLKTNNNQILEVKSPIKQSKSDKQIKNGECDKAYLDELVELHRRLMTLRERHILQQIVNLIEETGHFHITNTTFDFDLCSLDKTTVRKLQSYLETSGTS
# Xi reactivation – activators of inactive X chromosome reactivation, primary screen, imaging, XiGFP fibroblasts, GFP high-content imaging, set 2; XiGFP mouse fibroblasts, % GFP-positive cells imaging, 3 d; cells co-treated with 5-aza-dC sensitizer; scaled so ellipticine positive control = 100%; hit rate 0.055% among 360,000; activation, % at 7.58 µM;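 active means mean normalized replicate activation at least 10% and every replicate at or above 10%; inconclusive means only one of the two criteria met; inactive means mean below 10% and not all replicates reach 10%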;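 further: 0% = median of on-plate neutral control wells and 100% = ellipticine 6 µM median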
#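 Material: SV40-immortalized XiGFP fibroblast cells, line 68-5-11 | Buffer or medium: DMEM containing 5-aza-dC | Dosing: One concentration, pinned | Times: 3 d treatment, 15 min room-temperature fixation | Controls: Ellipticine 6 µM positive control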
# PGC1a acetyl inh – inhibitors of PGC1a acetylation signal, primary screen, cell-based, U2OS, AlphaScreen, inhibitor mode | AlphaScreen anti-acetyl-lysine; with virally co-expressed GCN5 acetyltransferase | inhibition, % at 15.6 µM | hit rate 0.17% among 350,000 | AID 651687, 2012;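 active means every replicate shows inhibition of at least 40%; inconclusive means mean inhibition at least 40% but some replicate below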;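 further: 0% = neutral control wells and 100% = positive control wells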
# EWS-Fli inh – EWS/Fli-driven NR0B1 reporter inhibitors, primary screen, A673 cells, NR0B1 luciferase, luminescence, MLPCN library. inhibition, % at 12.6 µM. viability-normalised. hit rate 0.67% among 350,000;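 active means mean inhibition of at least 50% after viability correction, with every replicate also passing that limit; inconclusive means mean reaches 50% but only one of two replicates passes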;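 further: firefly luciferase signal divided by Alamar Blue viability fluorescence both relative to DMSO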
# INS-1E GSIS act – GLuc luminescence reporter in INS-1E cells, primary screen for activators of glucose-dependent secretion of insulin. INS-1E GLuc reporter insulin secretion, 2-3 h. activation, % at 16.6 µM. hit rate 0.61% among 370,000. AID 743287, 2014;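 active means lowest replicate activation of at least 40%, so every replicate reaches that level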;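 further: 0% = median of neutral control wells and 100% = median of IBMX positive control wells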
# PAX8 reporter – inhibitors of PAX8-driven TPO luciferase reporter, primary screen, RMG-I cells, single concentration. inhibition, % at 12.6 µM. AID 652154, 2013. hit rate 1.2% among 360,000. SteadyGlo, 24 h;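 active means mean replicate inhibition at least 60% with every replicate also reaching 60%; inconclusive means only one of the two criteria is met; inactive means mean below 60% and not all replicates reaching 60%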;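 further: luciferase light reporting Pax8 driven TPO promoter activity; plate controls were median of neutral control wells for no effect and mitoxantrone controls for full effect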
# * marks the source's active call; other numbers are inactive results; ? = inconclusive; · = no result shown. An excerpt weighted towards active compounds, which were near 2.1% of everything screened.
SMILES,MLL AF4-AF9 inh,Xi reactivation,PGC1a acetyl inh,EWS-Fli inh,INS-1E GSIS act,PAX8 reporter
CC(=O)Nc1ccc2c(c1)C(=O)N(C)[C@@H]1CC[C@H](CC(=O)NCc3ccccc3)O[C@@H]1CO2,1,0,-8,4,-1,-8
COc1ccccc1C#Cc1ccc([C@H]2[C@@H](C#N)N(C(=O)C3CCC3)[C@@H]2CO)cc1,-1,0,-8,-1,-4,4
CCCNC(=O)N1C[C@H](C)[C@H](OC)CN(C)C(=O)c2cc(NC(=O)C3CCC3)ccc2OC[C@@H]1C,·,0,8,0,-9,·
N#C[C@H]1[C@@H](c2ccc(C#CC3CCCCC3)cc2)[C@@H](CO)N1S(=O)(=O)c1ccccc1,2,0,3,30,3,79*
C[C@@H]1CN([C@H](C)CO)C(=O)c2cccc(NS(=O)(=O)c3cn(C)cn3)c2O[C@@H]1CN(C)C(=O)Nc1ccc2c(c1)OCO2,-3,0,8,-2,-2,·
C[C@@H]1CCCCO[C@H](CN(C)Cc2ccc(Cl)c(Cl)c2)[C@H](C)CN([C@@H](C)CO)C(=O)c2cc(NC(=O)Nc3ccccc3)ccc2O1,0,0,-11,8,-15,82*
C[C@@H]1CN([C@@H](C)CO)C(=O)c2cc(NS(=O)(=O)c3ccc(Cl)cc3)ccc2O[C@@H](C)CCCCO[C@H]1CN(C)Cc1ccccc1,-2,1,-7,6,-21,0
C/C(=N\Nc1ccc([N+](=O)[O-])cc1[N+](=O)[O-])C(C)C(C)C (centres undefined),26*,0,·,-1,-33,-7
Cc1nc(Nc2nc(CSc3nc4ccccc4[nH]3)cc(=O)[nH]2)nc2ccccc12,·,0,·,·,-45,102*
O=C(Nc1ccccc1)N1CCCCN2[C@H](C1)[C@@H](c1ccc(C#Cc3ccccc3)cc1)[C@@H]2CO,-4,1,-3,4,-28,99*
Cn1cnc([N+](=O)[O-])c1NC(C)(C)C,·,·,-20,·,·,·
COc1ccc(CN(C)C[C@H]2OCCCC[C@@H](C)Oc3ccc(NC(=O)Nc4ccc5c(c4)OCO5)cc3C(=O)N([C@@H](C)CO)C[C@@H]2C)cc1,28*,0,-6,4,-43,-7
C/C=C1\COC(C(=O)NCc2ccncc2)(C(F)(F)F)C=C1C=C1CCCCC1 (centres undefined),-1,0,-19,2,-41,-2
Cc1cccc(-c2ccc(C3[C@@H]4CN(Cc5ccccc5)C[C@H]3N4)cc2)c1 (some centres undefined),8,0,-4,-3,14,-11
CC(=O)N(C)C[C@H]1Oc2ccc(N)cc2C(=O)N(C)C[C@@H]1C,·,0,·,·,-2,·
O=C(c1cc([N+](=O)[O-])ccc1N1CCOCC1)N1CCN(c2ccccc2)CC1,2,2,·,·,-12,91*
N=c1c2c(n(Cc3ccc(F)cc3)c3c1CCC3)CCCC2,-1,0,-1,28,-10,69*
CCc1ccc(NS(=O)(=O)c2ccc3c(c2)oc(=O)n3C)cc1,35*,0,-14,10,-9,10
CCCc1cc(-c2[nH]ncc2-c2ccc3c(c2)OCCCO3)c(O)cc1OC,·,·,·,·,·,8
CC(C)C#Cc1ccc([C@H]2[C@@H](CO)N(C(=O)c3ccccn3)[C@H]2C#N)cc1,1,0,11,-6,-9,20
Cn1c(=O)[nH]c(=O)c2c1nc(N1CCCCC1)n2C/C=N/Nc1ccc(C(=O)O)cc1,-10,1,7,-5,49*,-62
COc1cccc(F)c1C(C[N+](=O)[O-])c1c(N)n(C)c(=O)n(C)c1=O (centres undefined),-1,0,7,36,·,100*
O=C(Nc1ccc(Cl)cc1)Nc1csc([N+](=O)[O-])c1,3,0,11,-2,-7,72*
C[C@H](CO)N1C[C@H](C)[C@@H](CN(C)S(C)(=O)=O)Oc2cc(C#CC3CCCC3)ccc2S1(=O)=O,4,-1,-9,23,-13,·
COc1ccc(C2=NN(C(=O)CCCC(=O)O)C(c3cccs3)C2)cc1OC (centres undefined),6,0,·,-59,104*,-8
SMILES,MLL AF4-AF9 inh,Xi reactivation,PGC1a acetyl inh,EWS-Fli inh,INS-1E GSIS act,PAX8 reporter
O=C(CSc1nc(-c2ccccc2)c(-c2ccccc2)o1)N1CCCCC1,1,0,·,4,-21,-17
C[C@@H]1CN(C)C(=O)Cc2cc(N)ccc2O[C@@H]1CN(C)S(C)(=O)=O,·,0,·,·,-6,·
CCOC(=O)[C@]12CCC=C1N(Cc1ccccc1)C(=O)[C@H](CC(=O)N1CCN(C(=O)c3ccco3)CC1)C2,-2,0,·,-1,-6,45
O=S(=O)(c1ccc2[nH]ccc2c1)N1CCCCCC1,-1,0,68*,2,-9,8
O=C(Nc1ccccc1F)N[C@@H]1CC[C@H](CCNS(=O)(=O)c2ccc(F)cc2)O[C@H]1CO,-7,0,-10,-6,-4,·
C[C@@H]1CN([C@@H](C)CO)C(=O)c2cc(NC(=O)Nc3ccc(C(F)(F)F)cc3)ccc2O[C@@H](C)CCCCO[C@@H]1CN(C)Cc1ccc(C(F)(F)F)cc1,·,0,-6,-7,-13,-21
C[C@H]1CCCCO[C@@H](CN(C)Cc2ccc3c(c2)OCO3)[C@@H](C)CN([C@@H](C)CO)C(=O)c2cc(NC(=O)Nc3ccc(C(F)(F)F)cc3)ccc2O1,3,0,8,-5,-15,-18
Cc1ccc(S(=O)(=O)N2CC[C@@H]3[C@H](CO)N(C)c4ccc(-c5ccc(C#N)cc5)cc4[C@@H]32)cc1,2,0,5,13,-38,80*
CC(C)CCN1C(=O)CSCC1(C)C(=O)NC(C)C (centres undefined),·,1,·,5,43*,-5
CCN(CC)CCCNC(=O)c1cc(-c2ccccc2)c(N2CCCCC2)s1,29*,0,4,29,-2,0
O=C(N/N=C/c1ccc(F)cc1)c1cc(-c2ccccn2)nc2ccccc12,-1,0,12,-1,-3,6
N#Cc1ccc(NC(=O)Nc2ccc(Oc3ccc(NC(=O)Nc4ccc(C#N)cc4)cc3)cc2)cc1,-11,0,-30,19,-8,73*
CN1[C@@H]2c3ccc(-c4ccccc4)c(=O)n3C[C@@H]2[C@@H](CO)[C@@H]1C(=O)N1CCc2ccccc2C1,-12,1,·,5,-3,68*
